STEP inh = STEP (human) phosphatase inhibition | inhibition, % at 20 µM | P54829 | actives 0.25% (n = 360,000) | recombinant STEP, OMFP fluorogenic substrate, fluorescence | AID 588621;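 active means inhibition at 20 µM, scaled per plate between control wells, above about 37%, limit read from the data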
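Material: STEP (striatal-enriched tyrosine phosphatase) enzyme, cell-free; Compound dosing: 20 µM single dose in 1% DMSO; Technique: fluorescence read at 480 nm ex / 540 nm em; Times: reaction 20 min, ambient temperature; Medium: 50 mM Bis-Tris pH 6.0 with 2.5 mM DTT and 0.005% Tween 20; Also added: OMFP at 25 µM.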
Scp-1 inhibitor = inhibitors of human Scp-1 phosphatase; Q9GZU7; Recombinant Scp1, phosphopeptide, malachite green phosphate absorbance; inhibition, % at 20 µM; actives 0.88% (n = 340,000); AID 493091;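 active means inhibition above about 50% at 20 µM, limit read from the data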
Target sequence (Q9GZU7 76-261 limits assumed): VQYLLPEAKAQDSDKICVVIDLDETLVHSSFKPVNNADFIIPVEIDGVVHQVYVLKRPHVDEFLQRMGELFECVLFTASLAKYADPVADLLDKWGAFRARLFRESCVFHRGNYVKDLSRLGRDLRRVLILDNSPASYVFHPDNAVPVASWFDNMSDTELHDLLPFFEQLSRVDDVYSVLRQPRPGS
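Test system: SCP-1 phosphatase catalytic domain, residues 76-261 | Compound dosing: One concentration, 20 µM, with 1.0% DMSO | Schedule: 45 min room-temperature reaction, 5 min colour, 30 min stabiliser | Detection: Absorbance at 630 nm | Read-out basis: % inhibition of SCP-1 phosphate liberation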
LMPTP block = LMPTP (human) inhibition; P24666; recombinant LMPTP-A, OMFP fluorogenic substrate, fluorescence intensity; inhibition, % at 20 µM; actives 0.22% (n = 360,000);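 active means compounds that cut the enzyme signal by at least half of the control window in the single-dose screen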
Target sequence (P24666 whole entry, looked up): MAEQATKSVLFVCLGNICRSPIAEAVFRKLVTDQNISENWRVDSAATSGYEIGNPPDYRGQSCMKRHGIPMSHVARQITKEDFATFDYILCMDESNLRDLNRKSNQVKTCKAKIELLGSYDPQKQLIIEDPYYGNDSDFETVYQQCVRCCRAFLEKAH
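Material: LMPTP-A; amount: 0.625 nM enzyme; doses: single 20 µM dose; times: reaction 50 min, room temperature, dark; technique: fluorescence intensity of OMFP turnover product; benchmarks: no-enzyme and uninhibited controls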
DNMT1 inh = blocks human DNA methyltransferase DNMT1; P26358; DNMT1 molecular beacon, Hinp1I cleavage, fluorescence; inhibition (reported as % activation of signal), % at 10 µM; actives 0.83% (n = 360,000); in the data active means inhibition above about 50%
SUMO1-SIM PPI = SUMO1-SIM interaction modulation; P63165; SUMO1 binding to a labelled peptide, TR-FRET, 1 h; inhibition, % at 20 µM; actives 0.33% (n = 360,000); AID 602429; in the data active means inhibition above about 37%
Target sequence (P63165 whole entry, looked up): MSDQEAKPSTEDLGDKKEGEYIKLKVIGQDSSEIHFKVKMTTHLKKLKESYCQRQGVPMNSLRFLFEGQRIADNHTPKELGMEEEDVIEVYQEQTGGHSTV
STEP inh conf = confirmation of human STEP phosphatase inhibitors; shares compounds with STEP inh; recombinant STEP, OMFP fluorogenic substrate, fluorescence; inhibition, % at 20 µM; actives 32% (n = 520); AID 623866; call rule not given here
Of the large screens only hits and unclear results are named; the others gave an inactive call (follow-up assays come after a bar, where shown). Most compounds without a hit are left out; they make up all but 1.8% or so of the library.

CSC1=NSC2=NC(=O)/C(=C/c3coc4ccccc4c3=O)C(=N)N12	none
Clc1ccc(Cl)c(-c2nc(-c3ccncc3)no2)c1	STEP inh 44 | STEP inh conf 12
Cc1ccc(Nc2nnc(-c3ccc4c(c3)OCO4)o2)c(C)c1	STEP inh 48 | STEP inh conf inactive
CC(=O)Nc1ccccc1-c1nc2ccccc2nc1OCC(=O)c1ccc(Cl)cc1	STEP inh 57 | STEP inh conf inactive
Cc1cccc(NC(=O)NCCN2CCN(c3ccccc3)CC2)c1C	none
CS(=O)(=O)N1CCC(C(=O)Nc2cccc(Br)c2)CC1	none
COc1ccc(N2C(=O)CSC23C(=O)Nc2ccccc23)cc1OC (configuration not stated)	STEP inh 48 | STEP inh conf inactive
CCOC(=O)Cc1c[nH]c2ccc([N+](=O)[O-])cc12	none
Cc1noc(C)c1NC(=O)N(C)C[C@H]1Oc2c(NC(=O)C3CCCCC3)cccc2C(=O)N([C@H](C)CO)C[C@@H]1C	none
Cc1ccc(C(=S)N2CCN(Cc3ccccc3)CC2)cc1	STEP inh 87 | STEP inh conf inactive
CC1(C(=O)NS(=O)(=O)c2cccs2)CCN1C(=O)c1ccccc1CCc1ccccc1 (configuration not stated)	none (no result: Scp-1 inhibitor)
O=C(NC1CCCCC1)C(c1ccc(F)cc1)N(C(=O)c1csnn1)C1CCCC1 (configuration not stated)	none
O=C(NN=C1CCCCCC1)c1cccs1	none
Cc1cc(NC(=O)c2cccc(Br)c2)no1	none
CC1(C)Cc2c(sc(N)c2C#N)C(C)(C)N1	STEP inh 44 | STEP inh conf inactive
COC(=O)c1ccccc1CSc1nsc(/C=C/N(C)C)c1C#N	STEP inh 86 | STEP inh conf 103
COc1ccc(Nc2ncnc3c2c(C)c(C)n3CCCN(C)C)cc1	none
Cc1ccc(NC(=O)COC(=O)COc2cccc3c2OC(C)(C)C3)cc1S(=O)(=O)N1CCOCC1	none
O=C(CSS(=O)(=O)O)N1CCN(C(=O)c2ccoc2)CC1	STEP inh 77 | STEP inh conf inactive
Cc1ccc(CNC(=O)CSc2ccsc2[N+](=O)[O-])cc1	none
COCCN1C(=O)c2ccccc2C(C(=O)NCCN(C)C)C1c1ccc(F)cc1 (configuration not stated)	none
CC1(C(=O)Nc2ccc3c(c2)OCCO3)CN(S(C)(=O)=O)CC(=O)N1CCc1ccc(O)cc1 (configuration not stated)	none (no result: STEP inh, Scp-1 inhibitor, DNMT1 inh)
CN1CCN(C(=S)Nc2ccc(S(N)(=O)=O)cc2)CC1	STEP inh 81 | STEP inh conf 39
CCN1CCN(C(=S)c2ccc(OC)cc2)CC1	STEP inh 72.6 | STEP inh conf inactive
COc1cc(CN2C[C@@H](CO)O[C@@H](n3cnc4c(NCc5ccco5)ncnc43)C2)cc(OC)c1OC	none (no result: Scp-1 inhibitor)
O=C(O)c1ccc(NC(=S)Nc2ccccc2)cc1	STEP inh 107 | STEP inh conf inactive
Cc1ccccc1CN1CCC(CNC(=O)C2CCCN(c3ncnc4c3nc3n4CCCCC3)C2)CC1 (configuration not stated)	none
CC(C)Cc1ccc(C(C)C(N)=NCCc2ccccc2)cc1 (configuration not stated)	none
CCN1CCN(C(=S)c2ccc(Cl)c(Cl)c2)CC1	STEP inh 91 | STEP inh conf 51
COc1cccc(C2Nc3c(F)cc(Br)cc3C3C=CCC32)c1OC (configuration not stated)	none
Cc1cc(C)cc(NC(=S)NC2CC3CCCC(C2)N3C2CCCC2)c1 (configuration not stated)	STEP inh 40 | STEP inh conf inactive
CCCCCn1c(N)c(-c2nc3ccccc3s2)c2c([N+](=O)[O-])nn(CC)c(=O)c21	none
CC(=O)N(C)c1ccc(NC(=O)Cc2cccs2)cc1	none
CN1CCCC1CCNc1ccc2c(=O)c3ccccc3oc2c1 (configuration not stated)	none
NC1=NC[C@H](Cc2ccccc2)N1CCc1cccc(F)c1	STEP inh 70.4, SUMO1-SIM PPI 73.9 | STEP inh conf inactive
S=C(NCCc1ccccc1)Nc1c(Cl)cccc1Cl	STEP inh 96 | STEP inh conf 51
CC(C)(C)c1ccc2c(c1)OC(C(=O)N/N=C\c1ccncc1)CO2 (configuration not stated)	none
OCCN1CCN(C(=S)c2ccc(Cl)cc2)CC1	STEP inh 70.4 | STEP inh conf inactive
COC(=O)C1=C(C)N(Cc2ccccc2)C(=NCCc2cccnc2)N[C@H]1c1ccccc1	none
CCOC(=O)c1cnn(-c2ncnc3sc(C)c(C)c23)c1N	STEP inh 70 | STEP inh conf inactive
O=C(Nc1nc(-c2ccc3c(c2)Cc2ccccc2-3)cs1)c1ccccc1	STEP inh 47 | STEP inh conf inactive
N#Cc1cc2cc3c(cc2nc1Cl)OCCO3	STEP inh 48.8 (no result: Scp-1 inhibitor) | STEP inh conf inactive
CCOC(=O)c1c(NC(=O)OC)sc(C(=O)N(CC)CC)c1C	STEP inh 82 | STEP inh conf 52
CCOC(=O)N1CCC(N(CCN(C)C)C(=S)Nc2ccccc2OCC)CC1	STEP inh 45 | STEP inh conf inactive
CCCCn1c(N)c(N(CCOC)C(=O)c2oc3ccc(OCC)cc3c2C)c(=O)[nH]c1=O	none
CCOC(=O)c1ccccc1N/C=C1\CCCCC1=O	STEP inh 58 | STEP inh conf inactive
Nc1c(C(=O)N/N=C/c2ccc([N+](=O)[O-])cc2)cnn1-c1ccccc1	STEP inh 52 | STEP inh conf inactive
CCN1CCN(C(=S)c2ccc(-c3ccccc3)cc2)CC1	STEP inh 42 | STEP inh conf inactive
CN1CCN(C(=O)/C=C/c2ccc3c(c2)OCO3)CC1	STEP inh 57 | STEP inh conf inactive
c1ccc(OCCNc2nc(NCC3CC3)nc3cc(-c4ccccc4)sc23)cc1	STEP inh 43 (no result: Scp-1 inhibitor) | STEP inh conf inactive
CC(=O)Nc1ccc(/C=C2\Sc3ccccc3C2=O)cc1	STEP inh 43 | STEP inh conf inactive
COc1ccc(NC(=O)CN(c2ccccc2)S(=O)(=O)N(C)C)cc1Cl	none
NS(=O)(=O)c1ccccc1	STEP inh 68 | STEP inh conf 47
Cc1cc(C(=O)N/N=C/c2ccc(-c3cccc(Br)c3)o2)n[nH]1	none
CCN(CC)S(=O)(=O)c1ccc(C(=O)NN(C)C2=NS(=O)(=O)c3ccccc32)cc1	none
Cc1ccccc1N1CCN(C(=S)c2ccc(-c3cccc([N+](=O)[O-])c3)o2)CC1	STEP inh 44 | STEP inh conf 26
CCN(CC)c1ncnc2c1ncn2[C@H]1CN(C2CCCC2)C[C@@H](CO)O1	none (no result: Scp-1 inhibitor)
N#Cc1cnn(-c2ccccc2)c1NC(=O)c1ccccc1F	none
O=C(CCCCCN1C(=O)c2cccc3cccc(c23)C1=O)NCCO	none

Assay outcomes from PubChem.
